Measurements of several laboratories.
Protocols differ between the studies behind these lines.
Target: Mitogen-activated protein kinase kinase kinase 15 (MAP3K15, Homo sapiens, UniProt Q6ZN16)
Sequence (Q6ZN16 1-1313, as in one of the studies): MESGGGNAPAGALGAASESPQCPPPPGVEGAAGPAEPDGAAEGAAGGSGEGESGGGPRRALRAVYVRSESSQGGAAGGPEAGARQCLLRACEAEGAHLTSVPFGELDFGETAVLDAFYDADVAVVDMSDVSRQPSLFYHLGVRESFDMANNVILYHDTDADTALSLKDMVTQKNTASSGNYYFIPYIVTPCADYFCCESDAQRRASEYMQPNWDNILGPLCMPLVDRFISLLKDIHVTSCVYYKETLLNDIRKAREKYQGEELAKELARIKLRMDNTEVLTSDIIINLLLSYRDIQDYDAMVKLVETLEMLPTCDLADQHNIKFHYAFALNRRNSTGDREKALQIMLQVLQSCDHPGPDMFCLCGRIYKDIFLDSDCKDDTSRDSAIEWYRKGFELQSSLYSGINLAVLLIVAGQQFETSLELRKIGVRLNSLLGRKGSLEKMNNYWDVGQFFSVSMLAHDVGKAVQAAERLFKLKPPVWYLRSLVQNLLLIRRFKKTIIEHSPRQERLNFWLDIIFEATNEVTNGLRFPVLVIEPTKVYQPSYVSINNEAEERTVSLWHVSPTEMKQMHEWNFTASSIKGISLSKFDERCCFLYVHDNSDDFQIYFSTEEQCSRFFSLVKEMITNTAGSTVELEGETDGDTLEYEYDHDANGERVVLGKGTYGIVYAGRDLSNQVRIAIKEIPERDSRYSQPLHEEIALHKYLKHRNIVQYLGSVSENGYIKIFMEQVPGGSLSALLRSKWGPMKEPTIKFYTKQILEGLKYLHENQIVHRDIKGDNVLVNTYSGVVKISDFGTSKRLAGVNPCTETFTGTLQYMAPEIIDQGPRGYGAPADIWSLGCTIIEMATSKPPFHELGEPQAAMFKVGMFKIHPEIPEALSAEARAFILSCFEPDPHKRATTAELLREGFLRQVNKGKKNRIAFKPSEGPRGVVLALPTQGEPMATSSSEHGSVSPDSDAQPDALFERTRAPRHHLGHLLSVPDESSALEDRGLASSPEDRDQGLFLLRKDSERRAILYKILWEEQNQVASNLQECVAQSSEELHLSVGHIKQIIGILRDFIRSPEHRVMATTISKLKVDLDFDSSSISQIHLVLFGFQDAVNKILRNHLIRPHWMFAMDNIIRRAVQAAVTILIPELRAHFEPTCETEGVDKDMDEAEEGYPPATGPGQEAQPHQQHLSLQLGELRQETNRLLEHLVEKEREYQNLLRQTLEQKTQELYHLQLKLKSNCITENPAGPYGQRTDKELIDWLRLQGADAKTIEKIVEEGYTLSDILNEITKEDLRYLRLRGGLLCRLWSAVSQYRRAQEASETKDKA

F[C@@H]1CCN(c2nccc(-c3cnn4ncccc34)n2)C1 — remaining binding (binding; 1 µM): 100%
Cn1cc(Cl)c2c(Oc3c(F)cc(Nc4cc(Cl)nc(N)n4)cc3F)ccnc21 — remaining binding (cell-free assay; competition with immobilised ligand; 0.1 µM): 84%
C[C@@H](c1ccc(-n2cnc3c(N)ncnc32)cc1)N1CCc2nn(C)c(Cc3ccccc3)c2C1=O — remaining binding (binding; competition with immobilised ligand; 0.1 µM): 60%
Cc1cnc(Nc2ccc(C(=O)N3CCC(N4CCCC4)CC3)cc2)nc1-c1cc2ccccc2s1 — remaining binding (binding; competition with immobilised ligand; 1 µM): 38%
CCCCN(CCCC)C(=O)CN1C[C@@H](c2cc(OC)c3c(c2)OCO3)[C@H](C(=O)O)[C@H]1CC(C)(C)CCC — remaining binding (cell-free assay; competition with immobilised ligand; 1 µM): 99%
CC1CCCN1c1nccc(-c2cnn3ncccc23)n1 (stereo not drawn) — remaining binding (binding; 1 µM): 100%
CNC(=O)[C@@H]1CC[C@@H](n2c(-c3ccc4cnccc4c3)nc3ccc(C(=O)NCc4cccc(C(N)=O)c4)cc32)C1 — remaining binding (binding; competition with immobilised ligand; 1 µM): 99%
O=C(NCCCN1CCOCC1)c1ccc(Nc2ncc(Cl)c(-c3ccc(Cl)s3)n2)cc1 — remaining binding (binding; competition with immobilised ligand; 1 µM): 68%
O=C(NCC1CCOCC1)c1n[nH]cc1NC(=O)c1c(F)cccc1F — remaining binding (binding; competition with immobilised ligand; 1 µM): 72%
N[C@@H]1CCN(c2nccc(-c3cnn4ncccc34)n2)C1 — remaining binding (binding; 1 µM): 92%
COc1cnc(Nc2cccc(S(N)(=O)=O)c2)nc1N1CCN(c2ccccc2)CC1 — remaining binding (binding; competition with immobilised ligand; 1 µM): 78%
CCN1CCN(Cc2ccc(C(=O)Nc3ccc(C)c(Oc4ccc5c(c4)CC(=O)N5)c3)cc2C(F)(F)F)CC1 — remaining binding (binding; competition with immobilised ligand; 1 µM): 100%
CN(C)C(=O)Cn1cc(-c2nc([C@@](C)(c3ccc(-c4cnc(N)nc4)cc3)C3CC3)no2)cn1 — remaining binding (cell-free assay; competition with immobilised ligand; 1 µM): 99%
CN(CCCC(F)(F)F)c1nccc(-c2cnn3ncccc23)n1 — remaining binding (binding; 1 µM): 100%
O=c1nc(-c2ccccn2)sc2ccccc12 — remaining binding (binding; competition with immobilised ligand; 1 µM): 100%
CN(C)c1nccc(-c2cnn3ncccc23)n1 — remaining binding (binding; 1 µM): 91%
O=C(O)c1cc(-c2ccc(C3CCNCC3)cc2)c2ccc(-c3ccc(C(F)(F)F)cc3)cc2c1 — remaining binding (cell-free assay; competition with immobilised ligand; 1 µM): 99%
O=C(NCCCN1CCOCC1)c1ccc(Nc2nccc(-c3cc4ccccc4s3)n2)cc1 — remaining binding (binding; competition with immobilised ligand; 1 µM): 56%
CN(c1nccc(-c2cnn3ncccc23)n1)C1CC1 — remaining binding (binding; 1 µM): 100%
CC1=C(C#N)C(c2ccc3c(c2)c(NC(=O)c2ccccc2C)nn3C)C(C#N)=C(C)N1 — remaining binding (cell-free assay; competition with immobilised ligand; 1 µM): 96%
COc1ncc2cc3ccccc3nc2c1C#N — remaining binding (cell-free assay; competition with immobilised ligand; 5 µM): 95%
